Test results taken from ChEMBL document CHEMBL5705899 (Biochem J, 2014).
Calls of active or inactive are those of the source. The calls are words filed in the database; no cut-off is given here.

Experiments:
[1] = molecular target: Ribosomal protein S6 kinase alpha-6 (Homo sapiens) (UniProt Q9UK32); assay: Inhibition of human RPS6KA6 at 1 uM using RBER-GSK3 as substrate in presence of 33P-ATP by ProQinase assay
[2] = molecular target: Protein-tyrosine kinase 6 (Homo sapiens) (UniProt Q13882); assay: Inhibition of human BRK at 1 uM using polyEy as substrate in presence of 33P-ATP by ProQinase assay
[3] = molecular target: Ribosomal protein S6 kinase beta-1 (Homo sapiens) (UniProt P23443); assay: Inhibition of human S6K1 at 1 uM using RBER-GSK3 as substrate in presence of 33P-ATP by ProQinase assay
[4] = molecular target: Serine/threonine-protein kinase N2 (Homo sapiens) (UniProt Q16513); assay: Inhibition of recombinant N-terminal His6/FLAG-tagged human PRK2 (501 to 984 residues) expressed in baculovirus infected Sf21 cells assessed as remaining activity at 1 uM using S6 peptide as substrate incubated for 30 mins in presence of [gamma-33P]ATP by filter binding method relative to control
[5] = molecular target: Serine/threonine-protein kinase NLK (Homo sapiens) (UniProt Q9UBE8); assay: Inhibition of human NLK at 1 uM using RBER-GSK3 as substrate in presence of 33P-ATP by ProQinase assay
[6] = molecular target: T1, Phosphatidylinositol 4-phosphate 3-kinase C2 domain-containing subunit beta (Homo sapiens, UniProt O00750); assay: Inhibition of human PIK3C2B using PIP2/PS as substrate by ADP-Glo assay
T1 sequence (O00750 whole entry, the tested form may be a part): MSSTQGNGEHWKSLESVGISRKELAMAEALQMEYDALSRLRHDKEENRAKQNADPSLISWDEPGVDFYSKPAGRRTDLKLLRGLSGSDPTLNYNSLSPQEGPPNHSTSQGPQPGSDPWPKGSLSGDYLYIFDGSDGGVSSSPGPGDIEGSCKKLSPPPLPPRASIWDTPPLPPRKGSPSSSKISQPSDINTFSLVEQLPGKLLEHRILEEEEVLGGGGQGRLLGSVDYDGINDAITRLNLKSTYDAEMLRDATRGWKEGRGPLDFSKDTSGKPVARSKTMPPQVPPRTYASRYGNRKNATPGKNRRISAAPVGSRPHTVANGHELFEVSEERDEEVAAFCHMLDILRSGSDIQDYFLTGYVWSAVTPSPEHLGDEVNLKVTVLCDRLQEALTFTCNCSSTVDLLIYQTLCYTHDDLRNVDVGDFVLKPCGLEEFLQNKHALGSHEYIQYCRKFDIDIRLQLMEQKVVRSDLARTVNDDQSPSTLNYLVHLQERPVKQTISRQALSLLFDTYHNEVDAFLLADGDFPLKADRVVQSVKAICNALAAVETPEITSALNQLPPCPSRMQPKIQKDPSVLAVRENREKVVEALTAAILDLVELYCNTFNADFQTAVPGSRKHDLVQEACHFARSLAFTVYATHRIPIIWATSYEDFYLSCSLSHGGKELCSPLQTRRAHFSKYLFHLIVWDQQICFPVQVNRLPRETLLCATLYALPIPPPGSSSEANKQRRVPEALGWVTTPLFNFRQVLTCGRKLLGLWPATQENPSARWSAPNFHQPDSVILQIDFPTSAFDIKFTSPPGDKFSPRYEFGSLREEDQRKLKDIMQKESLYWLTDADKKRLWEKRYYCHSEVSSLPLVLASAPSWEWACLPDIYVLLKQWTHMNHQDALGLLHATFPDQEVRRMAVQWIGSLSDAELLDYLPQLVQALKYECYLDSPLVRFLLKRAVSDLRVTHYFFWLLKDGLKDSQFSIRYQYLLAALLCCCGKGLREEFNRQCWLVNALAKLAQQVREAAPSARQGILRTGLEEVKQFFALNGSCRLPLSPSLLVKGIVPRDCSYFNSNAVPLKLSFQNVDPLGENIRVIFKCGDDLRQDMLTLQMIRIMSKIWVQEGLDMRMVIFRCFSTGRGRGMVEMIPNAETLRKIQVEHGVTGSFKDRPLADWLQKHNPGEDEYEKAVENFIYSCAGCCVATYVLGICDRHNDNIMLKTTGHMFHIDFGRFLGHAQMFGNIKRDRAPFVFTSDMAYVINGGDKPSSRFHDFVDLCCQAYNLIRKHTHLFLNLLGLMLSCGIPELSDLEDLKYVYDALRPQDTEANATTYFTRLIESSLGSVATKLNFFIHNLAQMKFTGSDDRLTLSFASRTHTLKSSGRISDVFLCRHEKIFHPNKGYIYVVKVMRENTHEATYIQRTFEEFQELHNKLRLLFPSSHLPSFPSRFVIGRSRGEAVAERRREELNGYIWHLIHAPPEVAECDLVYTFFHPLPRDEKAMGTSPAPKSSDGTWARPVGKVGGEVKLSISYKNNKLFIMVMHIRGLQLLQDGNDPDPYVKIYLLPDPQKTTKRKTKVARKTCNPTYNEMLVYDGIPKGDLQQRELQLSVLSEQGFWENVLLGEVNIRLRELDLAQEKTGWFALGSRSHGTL

[7] = molecular target: PAS domain-containing serine/threonine-protein kinase (Homo sapiens) (UniProt Q96RG2); assay: Inhibition of human PASK at 1 uM using RBER-CHKtide as substrate in presence of 33P-ATP by ProQinase assay
[8] = molecular target: Serine/threonine-protein kinase Chk2 (Homo sapiens) (UniProt O96017); assay: Inhibition of human CHK2 at 1 uM using bio-4xCHKT as substrate in presence of 33P-ATP by ProQinase assay
[9] = molecular target: T2, 3-phosphoinositide-dependent protein kinase 1 (Homo sapiens) (UniProt O15530); assay: Inhibition of human PDK1 at 1 uM using bio-4xCHKT as substrate in presence of 33P-ATP by ProQinase assay
T2 sequence (whole entry): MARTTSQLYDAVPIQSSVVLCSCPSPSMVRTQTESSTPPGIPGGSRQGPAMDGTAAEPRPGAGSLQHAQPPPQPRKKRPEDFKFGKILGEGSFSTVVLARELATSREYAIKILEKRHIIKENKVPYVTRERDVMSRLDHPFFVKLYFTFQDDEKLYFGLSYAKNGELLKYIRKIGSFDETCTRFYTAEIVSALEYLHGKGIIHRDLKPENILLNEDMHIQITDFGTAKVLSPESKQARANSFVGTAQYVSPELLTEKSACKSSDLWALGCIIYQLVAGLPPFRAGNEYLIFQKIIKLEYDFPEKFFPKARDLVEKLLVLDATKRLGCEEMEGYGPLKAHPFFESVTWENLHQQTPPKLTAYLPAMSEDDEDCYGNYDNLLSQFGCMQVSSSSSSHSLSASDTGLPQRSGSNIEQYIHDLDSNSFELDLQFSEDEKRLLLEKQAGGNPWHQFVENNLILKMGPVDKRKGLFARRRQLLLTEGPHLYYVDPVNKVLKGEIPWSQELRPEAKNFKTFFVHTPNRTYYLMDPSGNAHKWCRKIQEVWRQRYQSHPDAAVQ

[10] = molecular target: Fibroblast growth factor receptor 3 (Homo sapiens) (UniProt P22607); assay: Inhibition of human FGFR3 at 1 uM using polyEY as substrate in presence of 33P-ATP by ProQinase assay
Chain of Fibroblast growth factor receptor 3 (Homo sapiens) (P22607 23-806 limits assumed): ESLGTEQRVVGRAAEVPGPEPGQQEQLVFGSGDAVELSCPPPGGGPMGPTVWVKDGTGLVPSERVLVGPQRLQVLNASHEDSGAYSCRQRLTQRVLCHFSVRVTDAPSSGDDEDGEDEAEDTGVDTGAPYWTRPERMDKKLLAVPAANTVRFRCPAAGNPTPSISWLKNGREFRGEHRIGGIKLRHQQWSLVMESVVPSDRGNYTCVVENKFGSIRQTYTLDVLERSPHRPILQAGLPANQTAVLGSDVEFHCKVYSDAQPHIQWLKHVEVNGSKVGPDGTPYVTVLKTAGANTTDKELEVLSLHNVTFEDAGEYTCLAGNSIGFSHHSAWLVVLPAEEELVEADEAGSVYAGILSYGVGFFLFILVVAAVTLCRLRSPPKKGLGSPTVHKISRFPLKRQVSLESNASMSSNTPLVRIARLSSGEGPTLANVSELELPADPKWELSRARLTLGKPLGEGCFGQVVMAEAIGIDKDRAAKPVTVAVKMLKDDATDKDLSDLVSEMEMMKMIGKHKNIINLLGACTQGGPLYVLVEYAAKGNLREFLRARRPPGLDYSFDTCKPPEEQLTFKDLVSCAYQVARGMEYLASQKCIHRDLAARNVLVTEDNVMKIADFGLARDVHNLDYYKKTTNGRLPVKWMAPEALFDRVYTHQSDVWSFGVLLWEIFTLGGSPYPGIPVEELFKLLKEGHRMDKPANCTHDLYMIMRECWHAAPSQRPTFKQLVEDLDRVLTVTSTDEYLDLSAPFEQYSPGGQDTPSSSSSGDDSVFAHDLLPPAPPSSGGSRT

[11] = molecular target: Interleukin-1 receptor-associated kinase 1 (Homo sapiens) (UniProt P51617); assay: Inhibition of recombinant human N-terminal GST-tagged IRAK1 (1 to 712 residues) expressed in baculovirus infected Sf21 cells assessed as remaining activity at 1 uM using MBP as substrate incubated for 30 mins in presence of [gamma-33P]ATP by filter binding method relative to control
Chain of Interleukin-1 receptor-associated kinase 1 (Homo sapiens) (P51617 whole entry, looked up, the tested form may be a part): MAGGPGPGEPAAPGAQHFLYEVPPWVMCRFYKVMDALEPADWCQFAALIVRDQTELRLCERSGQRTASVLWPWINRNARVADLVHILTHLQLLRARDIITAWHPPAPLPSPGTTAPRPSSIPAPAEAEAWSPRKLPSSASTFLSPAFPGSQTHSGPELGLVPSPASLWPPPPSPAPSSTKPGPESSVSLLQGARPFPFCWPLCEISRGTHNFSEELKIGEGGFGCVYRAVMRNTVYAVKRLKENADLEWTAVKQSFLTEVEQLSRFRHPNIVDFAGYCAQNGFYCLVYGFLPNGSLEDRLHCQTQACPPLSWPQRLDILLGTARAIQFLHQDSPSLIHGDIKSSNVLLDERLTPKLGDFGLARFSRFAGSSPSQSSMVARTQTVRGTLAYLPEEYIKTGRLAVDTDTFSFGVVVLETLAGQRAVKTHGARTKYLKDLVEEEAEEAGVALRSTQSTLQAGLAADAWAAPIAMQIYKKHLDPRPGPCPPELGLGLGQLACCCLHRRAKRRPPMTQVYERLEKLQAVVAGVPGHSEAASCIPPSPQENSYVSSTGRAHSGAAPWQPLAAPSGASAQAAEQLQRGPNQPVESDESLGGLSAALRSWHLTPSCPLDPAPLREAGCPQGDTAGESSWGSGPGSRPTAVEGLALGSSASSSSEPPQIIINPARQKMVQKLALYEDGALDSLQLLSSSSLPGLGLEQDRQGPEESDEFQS

[12] = molecular target: High affinity nerve growth factor receptor (Homo sapiens) (UniProt P04629); assay: Inhibition of recombinant human N-terminal His6-tagged TrkA (441 to 760 residues) expressed in baculovirus infected Sf21 cells assessed as remaining activity at 1 uM using Poly(Glu,Tyr) as substrate incubated for 30 mins in presence of [gamma-33P]ATP by filter binding method relative to control
Chain of High affinity nerve growth factor receptor (Homo sapiens) (P04629 33-796 limits assumed): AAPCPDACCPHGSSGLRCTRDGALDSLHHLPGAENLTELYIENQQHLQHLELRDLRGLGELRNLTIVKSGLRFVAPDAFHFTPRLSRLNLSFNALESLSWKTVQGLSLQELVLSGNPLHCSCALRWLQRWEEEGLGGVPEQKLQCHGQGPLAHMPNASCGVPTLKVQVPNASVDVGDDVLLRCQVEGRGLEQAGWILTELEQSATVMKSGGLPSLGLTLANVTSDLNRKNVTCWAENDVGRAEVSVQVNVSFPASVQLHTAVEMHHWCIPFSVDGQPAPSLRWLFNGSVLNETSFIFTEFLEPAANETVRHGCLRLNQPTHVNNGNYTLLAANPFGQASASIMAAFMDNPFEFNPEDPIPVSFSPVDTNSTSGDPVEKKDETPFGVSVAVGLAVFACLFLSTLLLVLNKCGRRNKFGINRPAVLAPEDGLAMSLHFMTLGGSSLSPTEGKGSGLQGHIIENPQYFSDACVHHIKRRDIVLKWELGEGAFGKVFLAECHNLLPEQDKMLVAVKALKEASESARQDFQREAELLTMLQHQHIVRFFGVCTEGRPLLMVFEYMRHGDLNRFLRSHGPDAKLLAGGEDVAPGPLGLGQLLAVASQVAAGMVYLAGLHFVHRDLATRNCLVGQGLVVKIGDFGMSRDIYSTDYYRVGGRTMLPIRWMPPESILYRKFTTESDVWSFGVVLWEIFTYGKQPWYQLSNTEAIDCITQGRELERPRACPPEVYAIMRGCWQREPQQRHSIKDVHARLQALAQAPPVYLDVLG

[13] = molecular target: Diacylglycerol kinase gamma (Homo sapiens) (UniProt P49619); assay: Inhibition of recombinant human N-terminal His6-tagged DGKgamma (1 to 752 residues) expressed in baculovirus expression system at 1 uM using diacyl-glycerol as substrate incubated for 40 mins by ADP-Glo assay
[14] = molecular target: Phosphatidylinositol 4-kinase beta (Homo sapiens, UniProt Q9UBF8); assay: Inhibition of PI4Kbeta (unknown origin) using D-myo-PtdIns as substrate incubated for 45 mins by ADP-Glo assay
Method in brief: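 PI4Kα: 1 nM enzyme, 72 μM ATP, 25 μM PtdIns. PI4Kβ: 2 nM enzyme, 220 μM ATP, 50 μM PtdIns. Reactions ran 45 min at ambient temperature; ADP-Glo reagent was added for 40 min, then detection reagent for 30 min, then luminescence was read.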

[15] = molecular target: T1, Phosphatidylinositol 4-phosphate 3-kinase C2 domain-containing subunit beta; assay: Inhibition of PI3KC2beta (unknown origin) at 1 uM
[16] = molecular target: Inhibitor of nuclear factor kappa-B kinase subunit epsilon (Homo sapiens) (UniProt Q14164); assay: Inhibition of human IKKepsilon at 1 uM using RBER-GSK3 as substrate in presence of 33P-ATP by ProQinase assay
Chain of Inhibitor of nuclear factor kappa-B kinase subunit epsilon (Homo sapiens) (Q14164 whole entry): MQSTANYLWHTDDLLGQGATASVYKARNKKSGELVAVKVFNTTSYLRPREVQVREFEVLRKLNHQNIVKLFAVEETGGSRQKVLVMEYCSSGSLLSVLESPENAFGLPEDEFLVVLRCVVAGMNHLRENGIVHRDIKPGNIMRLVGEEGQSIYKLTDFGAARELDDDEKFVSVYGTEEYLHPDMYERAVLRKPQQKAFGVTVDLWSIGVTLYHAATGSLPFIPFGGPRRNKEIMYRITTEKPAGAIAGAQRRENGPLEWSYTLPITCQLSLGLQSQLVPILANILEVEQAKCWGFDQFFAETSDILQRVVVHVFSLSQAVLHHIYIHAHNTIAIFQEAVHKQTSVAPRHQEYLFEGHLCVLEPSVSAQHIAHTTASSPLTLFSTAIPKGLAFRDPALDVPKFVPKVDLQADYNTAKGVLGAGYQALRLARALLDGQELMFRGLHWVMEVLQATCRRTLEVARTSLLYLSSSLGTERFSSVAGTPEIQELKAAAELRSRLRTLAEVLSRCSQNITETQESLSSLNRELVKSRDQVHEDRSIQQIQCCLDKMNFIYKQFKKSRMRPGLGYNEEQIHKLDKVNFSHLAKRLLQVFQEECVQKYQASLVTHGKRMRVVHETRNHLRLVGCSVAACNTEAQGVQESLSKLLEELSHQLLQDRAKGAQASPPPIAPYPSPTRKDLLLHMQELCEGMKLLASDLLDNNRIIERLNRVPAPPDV

[17] = molecular target: Mitogen-activated protein kinase kinase kinase 8 (Homo sapiens) (UniProt P41279); assay: Inhibition of human COT at 1 uM using RBER-CHKtide as substrate in presence of 33P-ATP by ProQinase assay
Chain of Mitogen-activated protein kinase kinase kinase 8 (Homo sapiens) (P41279 whole entry): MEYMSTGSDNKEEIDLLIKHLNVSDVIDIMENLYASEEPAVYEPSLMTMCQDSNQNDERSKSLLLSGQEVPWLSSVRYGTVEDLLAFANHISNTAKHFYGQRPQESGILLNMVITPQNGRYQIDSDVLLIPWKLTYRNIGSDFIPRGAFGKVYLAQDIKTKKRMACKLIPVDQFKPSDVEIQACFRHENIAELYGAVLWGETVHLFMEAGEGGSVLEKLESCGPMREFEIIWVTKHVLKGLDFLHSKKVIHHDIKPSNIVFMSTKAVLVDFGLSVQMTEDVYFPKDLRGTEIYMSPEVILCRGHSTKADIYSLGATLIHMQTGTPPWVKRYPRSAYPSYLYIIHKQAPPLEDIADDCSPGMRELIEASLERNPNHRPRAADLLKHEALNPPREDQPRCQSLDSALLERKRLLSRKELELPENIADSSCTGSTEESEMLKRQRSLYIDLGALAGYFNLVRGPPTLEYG

[18] = molecular target: Aurora kinase A (Homo sapiens) (UniProt O14965); assay: Inhibition of human AuroraA at 1 uM using bio-4xCHKT as substrate in presence of 33P-ATP by ProQinase assay
[19] = molecular target: Platelet-derived growth factor receptor beta (Homo sapiens) (UniProt P09619); assay: Inhibition of human PDGFRbeta at 1 uM using poly(Ala,Glu,Lys,Tyr) as substrate in presence of 33P-ATP by ProQinase assay
[20] = molecular target: Serine/threonine-protein kinase Sgk1 (Homo sapiens) (UniProt O00141); assay: Inhibition of human SGK1 at 1 uM using RBER-GSK3 as substrate in presence of 33P-ATP by ProQinase assay
[21] = molecular target: Phosphatidylinositol 3-kinase C2 domain-containing subunit gamma (Homo sapiens) (UniProt O75747); assay: Inhibition of PI3KC2gamma (unknown origin) at 1 uM
[22] = molecular target: Dual serine/threonine and tyrosine protein kinase (Homo sapiens) (UniProt Q6XUX3); assay: Inhibition of human RIPK5 at 1 uM using RBER-CHKtide as substrate in presence of 33P-ATP by ProQinase assay

CC(C)(O)CNc1ncc(-c2ccnc(Nc3ccnc(Cl)c3)n2)c(CC2CC2)n1
inhibition [1]: inactive
inhibition [2]: inactive
inhibition [3]: inactive
Activity [4]: 116%
inhibition [5]: inactive
IC50 [6]: > 10 µM
inhibition [7]: inactive
inhibition [8]: inactive
inhibition [9]: inactive
inhibition [10]: inactive
Activity [11]: 112%
Activity [12]: 70%
inhibition [13]: inactive
IC50 [14]: 1.07 µM
inhibition [15]: inactive
inhibition [16]: inactive
inhibition [17]: inactive
inhibition [18]: inactive
inhibition [19]: inactive
inhibition [20]: inactive
inhibition [21]: inactive
inhibition [22]: inactive
